ChEMBL document CHEMBL1149771, “Antimicrobial studies of 2,4-dichloro-5-fluorophenyl containing oxadiazoles” (2008)
Values after ≈ are worked out from the molar mass of the structure shown.

Legend:
Format in all cases: functional
[1] = tested on: Trichophyton mentagrophytes; assay: Antifungal activity against Trichophyton mentagrophytes at 35 degC after 48 hrs
Procedure, shortened: (§1)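 Fungicidal endpoint (MFC). 0.1 ml from each broth-dilution tube was spread on agar plates and c.f.u. counted after 48 h at 35 °C. MFC was the lowest concentration killing 99.9% of the inoculum.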

Talaromyces marneffei [2] = assay: Antifungal activity against Penicillium marneffei at 35 degC after 48 hrs by broth dilution method
Procedure, shortened: (§2)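 Fungal MIC by broth dilution. Two-fold serial dilutions of compound in nutrient broth were inoculated with about 1.6 × 10⁴–6 × 10⁴ c.f.u./ml. Incubation was 48 h at 35 °C. MIC was the lowest concentration arresting fungal growth.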

Candida albicans [3] = assay: Antifungal activity against Candida albicans at 35 degC after 48 hrs by broth dilution method; procedure, shortened: as §2
Aspergillus fumigatus [4] = assay: Antifungal activity against Aspergillus fumigatus at 35 degC after 48 hrs; procedure, shortened: as §1
Pseudomonas aeruginosa [5] = assay: Antibacterial activity against Pseudomonas aeruginosa ATCC 27853 at 37 degC after 24 hrs by disc diffusion method
Procedure, shortened: (§3)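 Disc diffusion on nutrient agar. Plates were spread with 1–2 × […] c.f.u./ml inoculum (0.5 McFarland). Sterile 6.25 mm filter-paper discs were soaked in a known concentration of compound and placed on the agar. Plates were inverted and incubated 24 h at 37 °C. Inhibition zones (mm) were read against solvent and growth controls, with ciprofloxacin as reference.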

Candida albicans [6] = assay: Antifungal activity against Candida albicans at 35 degC after 48 hrs; procedure, shortened: as §1
Talaromyces marneffei [7] = assay: Antifungal activity against Penicillium marneffei at 37 degC after 3 to 4 days by agar […] method
Procedure, shortened: (§4)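 Agar well diffusion for fungi, compounds in DMSO. Sabouraud agar was adjusted to pH 5.7 and lawned with a saline spore suspension (a loopful in 3 ml). Plates were dried 1 h at 37 °C, then wells were punched. Incubation was 3–4 days at 37 °C, with controls in triplicate. Inhibition zones were measured against controls, with griseofulvin as standard.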

Pseudomonas aeruginosa [8] = assay: Antibacterial activity against Pseudomonas aeruginosa ATCC 27853 at 37 degC after 24 hrs by broth dilution method; settings: ATCC 27853, 24 h
Procedure, shortened: (§5)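 Broth dilution MIC. Nutrient broth held two-fold serial dilutions of compound and was inoculated with about 5 × 10⁵ c.f.u. of actively dividing bacteria. Cultures ran 24 h at 37 °C, with growth checked visually and spectrophotometrically. MIC was the lowest concentration arresting growth. Ciprofloxacin was the standard.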

Klebsiella pneumoniae [9] = assay: Antibacterial activity against Klebsiella pneumoniae ATCC 25922 at 37 degC after 24 hrs by broth dilution method; settings: recultured, in the assay text read “Klebsiella pneumoniae (recultured)” for “Klebsiella pneumoniae ATCC 25922”; procedure, shortened: as §5
Staphylococcus aureus [10] = assay: Antibacterial activity against Staphylococcus aureus ATCC 25923 at 37 degC after 24 hrs by disc diffusion method; procedure, shortened: as §3
Escherichia coli [11] = assay: Antibacterial activity against Escherichia coli ATCC 25922 at 37 degC after 24 hrs by disc diffusion method; procedure, shortened: as §3
Escherichia coli [12] = assay: Antibacterial activity against Escherichia coli ATCC 25922 at 37 degC after 24 hrs by broth dilution method; settings: ATCC 25922, 24 h; procedure, shortened: as §5
[13] = tested on: Trichophyton mentagrophytes; assay: Antifungal activity against Trichophyton mentagrophytes at 35 degC after 48 hrs by broth dilution method; procedure, shortened: as §2
Staphylococcus aureus [14] = assay: Antibacterial activity against Staphylococcus aureus ATCC 25923 at 35 degC after 18 to 24 hrs
Procedure, shortened: (§6)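 Bactericidal endpoint (MBC) taken from the broth-dilution MIC tubes. 0.1 ml from each tube was spread on agar plates and c.f.u. counted after 18–24 h. MBC was the lowest concentration completely killing the bacteria.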

Aspergillus fumigatus [15] = assay: Antifungal activity against Aspergillus fumigatus at 35 degC after 48 hrs by broth dilution method; procedure, shortened: as §2
Candida albicans [16] = assay: Antifungal activity against Candida albicans at 37 degC after 3 to 4 days by agar dilution method; procedure, shortened: as §4
Klebsiella pneumoniae [17] = assay: Antibacterial activity against Klebsiella pneumoniae ATCC 25922 at 37 degC after 24 hrs by disc diffusion method; procedure, shortened: as §3
Staphylococcus aureus [18] = assay: Antibacterial activity against Staphylococcus aureus ATCC 25923 at 37 degC after 24 hrs by broth dilution method; settings: ATCC 25923, 24 h; procedure, shortened: as §5
Talaromyces marneffei [19] = assay: Antifungal activity against Penicillium marneffei at 35 degC after 48 hrs; procedure, shortened: as §1
Aspergillus fumigatus [20] = assay: Antifungal activity against Aspergillus fumigatus at 37 degC after 3 to 4 days by agar […] method; procedure, shortened: as §4
Pseudomonas aeruginosa [21] = assay: Antibacterial activity against Pseudomonas aeruginosa ATCC 27853 at 35 degC after 18 to 24 hrs; procedure, shortened: as §6
Klebsiella pneumoniae [22] = assay: Antibacterial activity against Klebsiella pneumoniae ATCC 25922 at 35 degC after 18 to 24 hrs; settings: recultured, in the assay text read “Klebsiella pneumoniae (recultured)” for “Klebsiella pneumoniae ATCC 25922”; procedure, shortened: as §6
[23] = tested on: Trichophyton mentagrophytes; assay: Antifungal activity against Trichophyton mentagrophytes at 37 degC after 3 to 4 days by agar dilution method; settings: in the assay text read “agar diffusion method” for “agar dilution method”; procedure, shortened: as §4
Escherichia coli [24] = assay: Antibacterial activity against Escherichia coli ATCC 25922 at 35 degC after 18 to 24 hrs; procedure, shortened: as §6

Cc1ccc(OCc2nnc(-c3cc(-c4cc(F)c(Cl)cc4Cl)nc4ccccc34)o2)cc1
MFC [1]: 6.25 µg/mL (≈ 13 µM) | MIC (Talaromyces marneffei [2]): 12.5 µg/mL (≈ 26 µM) | MIC (Candida albicans [3]): > 100 µg/mL | MFC (Aspergillus fumigatus [4]): > 100 µg/mL | inhibition zone (IZ) (Pseudomonas aeruginosa [5]): 8 mm | MFC (Candida albicans [6]): > 100 µg/mL | inhibition zone (IZ) (Talaromyces marneffei [7]): 15 mm | MIC (Pseudomonas aeruginosa [8]): 25 µg/mL (≈ 52 µM) | MIC (Klebsiella pneumoniae [9]): 12.5 µg/mL (≈ 26 µM) | inhibition zone (IZ) (Staphylococcus aureus [10]): 15 mm | inhibition zone (IZ) (Escherichia coli [11]): 10 mm | MIC (Escherichia coli [12]): 25 µg/mL (≈ 52 µM) | MIC [13]: 6.25 µg/mL (≈ 13 µM) | MBC (Staphylococcus aureus [14]): 100 µg/mL (≈ 208 µM) | MIC (Aspergillus fumigatus [15]): > 100 µg/mL | Activity (Candida albicans [16]; in the assay text read “agar diffusion method” for “agar dilution method”): >100 µg/mL | inhibition zone (IZ) (Klebsiella pneumoniae [17]): 15 mm | MIC (Staphylococcus aureus [18]): 12.5 µg/mL (≈ 26 µM) | MFC (Talaromyces marneffei [19]): 25 µg/mL (≈ 52 µM) | Activity (Aspergillus fumigatus [20]): >100 µg/mL | MBC (Pseudomonas aeruginosa [21]): 50 µg/mL (≈ 104 µM) | MBC (Klebsiella pneumoniae [22]): 25 µg/mL (≈ 52 µM) | inhibition zone (IZ) [23]: 17 mm | MBC (Escherichia coli [24]): 50 µg/mL (≈ 104 µM)

Fc1cc(-c2cc(-c3nnc(COc4ccc(Cl)cc4Cl)o3)c3ccccc3n2)c(Cl)cc1Cl
MFC [1]: 25 µg/mL (≈ 46.7 µM) | MIC (Talaromyces marneffei [2]): 6.25 µg/mL (≈ 11.7 µM) | MIC (Candida albicans [3]): 6.25 µg/mL (≈ 11.7 µM) | MFC (Aspergillus fumigatus [4]): 12.5 µg/mL (≈ 23.4 µM) | inhibition zone (IZ) (Pseudomonas aeruginosa [5]): 30 mm | MFC (Candida albicans [6]): 6.25 µg/mL (≈ 11.7 µM) | inhibition zone (IZ) (Talaromyces marneffei [7]): 19 mm | MIC (Pseudomonas aeruginosa [8]): 6.25 µg/mL (≈ 11.7 µM) | MIC (Klebsiella pneumoniae [9]): 12.5 µg/mL (≈ 23.4 µM) | inhibition zone (IZ) (Staphylococcus aureus [10]): 20 mm | inhibition zone (IZ) (Escherichia coli [11]): 26 mm | MIC (Escherichia coli [12]): 6.25 µg/mL (≈ 11.7 µM) | MIC [13]: 6.25 µg/mL (≈ 11.7 µM) | MBC (Staphylococcus aureus [14]): 6.25 µg/mL (≈ 11.7 µM) | MIC (Aspergillus fumigatus [15]): 6.25 µg/mL (≈ 11.7 µM) | inhibition zone (IZ) (Candida albicans [16]): 29 mm | inhibition zone (IZ) (Klebsiella pneumoniae [17]): 17 mm | MIC (Staphylococcus aureus [18]): 6.25 µg/mL (≈ 11.7 µM) | MFC (Talaromyces marneffei [19]): 6.25 µg/mL (≈ 11.7 µM) | inhibition zone (IZ) (Aspergillus fumigatus [20]): 27 mm | MBC (Pseudomonas aeruginosa [21]): 12.5 µg/mL (≈ 23.4 µM) | MBC (Klebsiella pneumoniae [22]): 12.5 µg/mL (≈ 23.4 µM) | inhibition zone (IZ) [23]: 21 mm | MBC (Escherichia coli [24]): 12.5 µg/mL (≈ 23.4 µM)

Cc1ccccc1OCc1nnc(-c2cc(-c3cc(F)c(Cl)cc3Cl)nc3ccccc23)o1
MFC [1]: 12.5 µg/mL (≈ 26 µM) | MIC (Talaromyces marneffei [2]): > 100 µg/mL | MIC (Candida albicans [3]): 6.25 µg/mL (≈ 13 µM) | MFC (Aspergillus fumigatus [4]): > 100 µg/mL | Activity (Pseudomonas aeruginosa [5]): >100 µg/mL | MFC (Candida albicans [6]): 25 µg/mL (≈ 52 µM) | Activity (Talaromyces marneffei [7]): >100 µg/mL | MIC (Pseudomonas aeruginosa [8]): > 100 µg/mL | MIC (Klebsiella pneumoniae [9]): > 100 µg/mL | inhibition zone (IZ) (Staphylococcus aureus [10]): 12 mm | inhibition zone (IZ) (Escherichia coli [11]): 12 mm | MIC (Escherichia coli [12]): 12.5 µg/mL (≈ 26 µM) | MIC [13]: 6.25 µg/mL (≈ 13 µM) | MBC (Staphylococcus aureus [14]): 25 µg/mL (≈ 52 µM) | MIC (Aspergillus fumigatus [15]): > 100 µg/mL | inhibition zone (IZ) (Candida albicans [16]): 25 mm | Activity (Klebsiella pneumoniae [17]): >100 µg/mL | MIC (Staphylococcus aureus [18]): 12.5 µg/mL (≈ 26 µM) | MFC (Talaromyces marneffei [19]): > 100 µg/mL | Activity (Aspergillus fumigatus [20]): >100 µg/mL | MBC (Pseudomonas aeruginosa [21]): > 100 µg/mL | MBC (Klebsiella pneumoniae [22]): > 100 µg/mL | inhibition zone (IZ) [23]: 18 mm | MBC (Escherichia coli [24]): 25 µg/mL (≈ 52 µM)

Fc1cc(-c2cc(-c3nnc(COc4ccccc4Cl)o3)c3ccccc3n2)c(Cl)cc1Cl
MFC [1]: > 100 µg/mL | MIC (Talaromyces marneffei [2]): 12.5 µg/mL (≈ 25 µM) | MIC (Candida albicans [3]): 6.25 µg/mL (≈ 12.5 µM) | MFC (Aspergillus fumigatus [4]): > 100 µg/mL | inhibition zone (IZ) (Pseudomonas aeruginosa [5]): 22 mm | MFC (Candida albicans [6]): 12.5 µg/mL (≈ 25 µM) | inhibition zone (IZ) (Talaromyces marneffei [7]): 12 mm | MIC (Pseudomonas aeruginosa [8]): 25 µg/mL (≈ 49.9 µM) | MIC (Klebsiella pneumoniae [9]): 25 µg/mL (≈ 49.9 µM) | Activity (Staphylococcus aureus [10]): >100 µg/mL | inhibition zone (IZ) (Escherichia coli [11]): 20 mm | MIC (Escherichia coli [12]): 6.25 µg/mL (≈ 12.5 µM) | MIC [13]: > 100 µg/mL | MBC (Staphylococcus aureus [14]): > 100 µg/mL | MIC (Aspergillus fumigatus [15]): > 100 µg/mL | inhibition zone (IZ) (Candida albicans [16]): 20 mm | Activity (Klebsiella pneumoniae [17]): >100 µg/mL | MIC (Staphylococcus aureus [18]): > 100 µg/mL | MFC (Talaromyces marneffei [19]): 25 µg/mL (≈ 49.9 µM) | Activity (Aspergillus fumigatus [20]): >100 µg/mL | MBC (Pseudomonas aeruginosa [21]): 50 µg/mL (≈ 99.9 µM) | MBC (Klebsiella pneumoniae [22]): 100 µg/mL (≈ 200 µM) | Activity [23]: >100 µg/mL | MBC (Escherichia coli [24]): 50 µg/mL (≈ 99.9 µM)

O=C(O)c1cn(C2CC2)c2cc(N3CCNCC3)c(F)cc2c1=O [CIPROFLOXACIN]
inhibition zone (IZ) (Pseudomonas aeruginosa [5]): 32 mm | MIC (Klebsiella pneumoniae [9]): 12.5 µg/mL (≈ 37.7 µM) | inhibition zone (IZ) (Staphylococcus aureus [10]): 22 mm | inhibition zone (IZ) (Escherichia coli [11]): 27 mm | MBC (Staphylococcus aureus [14]): 12.5 µg/mL (≈ 37.7 µM) | inhibition zone (IZ) (Klebsiella pneumoniae [17]): 19 mm | MBC (Pseudomonas aeruginosa [21]): 12.5 µg/mL (≈ 37.7 µM) | MBC (Klebsiella pneumoniae [22]): 12.5 µg/mL (≈ 37.7 µM) | MBC (Escherichia coli [24]): 12.5 µg/mL (≈ 37.7 µM)

COC1=CC(=O)C[C@@H](C)[C@]12Oc1c(Cl)c(OC)cc(OC)c1C2=O [GRISEOFULVIN]
MFC [1]: 12.5 µg/mL (≈ 35.4 µM) | MIC (Talaromyces marneffei [2]): 6.25 µg/mL (≈ 17.7 µM) | MIC (Candida albicans [3]): 6.25 µg/mL (≈ 17.7 µM) | MFC (Aspergillus fumigatus [4]): 12.5 µg/mL (≈ 35.4 µM) | MFC (Candida albicans [6]): 12.5 µg/mL (≈ 35.4 µM) | inhibition zone (IZ) (Talaromyces marneffei [7]): 20 mm | MIC [13]: 6.25 µg/mL (≈ 17.7 µM) | MIC (Aspergillus fumigatus [15]): 6.25 µg/mL (≈ 17.7 µM) | inhibition zone (IZ) (Candida albicans [16]): 30 mm | MFC (Talaromyces marneffei [19]): 12.5 µg/mL (≈ 35.4 µM) | inhibition zone (IZ) (Aspergillus fumigatus [20]): 27 mm | inhibition zone (IZ) [23]: 24 mm
